Reference: paper PMC9079887 (RSC Advances, 2018)

What was measured:
Cathepsin K = biological target: T1, Cathepsin K (Homo sapiens, UniProt P43235); assay: Cathepsin activity assay, z-Phe-Arg-AMC substrate, cathepsin K; type: biochemical; settings: read-out: IC50 Cathepsin K, pH 5.5, tested under 10 μM
T1 sequence (P43235 115-329): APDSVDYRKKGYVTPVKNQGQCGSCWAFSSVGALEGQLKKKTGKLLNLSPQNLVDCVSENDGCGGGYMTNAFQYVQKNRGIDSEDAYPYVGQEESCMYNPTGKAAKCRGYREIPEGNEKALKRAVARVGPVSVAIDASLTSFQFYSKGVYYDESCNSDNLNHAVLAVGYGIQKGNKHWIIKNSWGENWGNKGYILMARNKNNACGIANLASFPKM
Summary of the method: (§1)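 Cathepsin activity was read fluorimetrically on a microplate reader with z-Phe-Arg-AMC as substrate. Activity data were fitted to a linearized curve, and IC50 was read from that curve.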

Cathepsin L = Cathepsin L (Homo sapiens, UniProt P07711); assay: Cathepsin activity assay, z-Phe-Arg-AMC substrate, cathepsin L; type: biochemical; settings: read-out: IC50 Cathepsin L, pH 5.5, tested under 10 μM
Summary of the method: as §1

pro-MMP-2 = settings: <50 μmol L^−1; cited from earlier work
activated form of MMP-2 = settings: <50 μmol L^−1; cited from earlier work

Chain of Cathepsin L (P07711 114-333, species assumed): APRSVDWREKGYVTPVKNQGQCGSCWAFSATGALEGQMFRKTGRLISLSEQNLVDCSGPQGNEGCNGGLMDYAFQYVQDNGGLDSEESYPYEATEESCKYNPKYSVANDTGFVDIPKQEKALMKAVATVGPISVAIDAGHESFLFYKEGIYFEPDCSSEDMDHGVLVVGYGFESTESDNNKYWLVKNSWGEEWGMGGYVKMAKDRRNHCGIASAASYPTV

| SMILES | IC50 (Cathepsin K) [µM] | IC50 (Cathepsin L) [µM] | effect on activity and expression of pro-MMP-2 (pro-MMP-2) | effect on the activated form of MMP-2 (activated form of MMP-2) |
| --- | --- | --- | --- | --- |
| [Cl][Eu]([Cl])[Cl] [EuCl3·6H2O] | > 10 | > 10 | – | – |
| [Cl-].[Cl-].[Cl-].[Tb+3] [TbCl3·6H2O] | > 10 | > 10 | – | – |
| [Cl-].[Cl-].[Cl-].[La+3] [LaCl3·7H2O] | > 10 | > 10 | – | – |
| O.O.O.O.O.O.O.[Cl-].[Cl-].[Cl-].[La+3] [LaCl3·7H2O] | – | – | inhibits the activity and expression of pro-MMP-2 | does not suppress the activated form of MMP-2 |
| [Cl][Yb]([Cl])[Cl] [YbCl3·6H2O] | > 10 | > 10 | – | – |
| [Cl-].[Cl-].[Cl-].[Gd+3] [GdCl36H2O] | > 10 | > 10 | – | – |
